Assay results taken from EPA's CvTdb concentration-time database.

What was measured:
Rat [1] = assay: concentration in brain after dosing; conditions: 7 min; dosed: 2-Methyltetrahydrofuran; 40 mg/kg; iv; Male; Harlan Sprague Dawley
Rat [2] = assay: concentration in brain after dosing; conditions: 0.5 h; dosed: 2-Methyltetrahydrofuran; 40 mg/kg; iv; Male; Harlan Sprague Dawley
Rat [3] = assay: concentration in plasma after dosing; conditions: 2 h; dosed: 2-Methyltetrahydrofuran; 40 mg/kg; iv; Female; Harlan Sprague Dawley
Rat [4] = assay: concentration in plasma after dosing; conditions: 0.5 h; dosed: 2-Methyltetrahydrofuran; 40 mg/kg; iv; Female; Harlan Sprague Dawley
Rat [5] = assay: concentration in plasma after dosing; conditions: 0.5 h; dosed: 2-Methyltetrahydrofuran; 40 mg/kg; iv; Male; Harlan Sprague Dawley
Rat [6] = assay: concentration in brain after dosing; conditions: 12 h; dosed: Fluorotelomer alcohol 8+2; 80 mg/kg; oral; Female; Harlan Sprague Dawley
Rat [7] = assay: concentration in brain after dosing; conditions: 12 h; dosed: Fluorotelomer alcohol 8+2; 24 mg/kg; oral; Male; Harlan Sprague Dawley
Rat [8] = assay: concentration in liver after dosing; conditions: 0.5 h; dosed: Fluorotelomer alcohol 8+2; 80 mg/kg; oral; Female; Harlan Sprague Dawley
Rat [9] = assay: concentration in kidney after dosing; conditions: 0.5 h; dosed: Fluorotelomer alcohol 8+2; 80 mg/kg; oral; Female; Harlan Sprague Dawley
Rat [10] = assay: concentration in kidney after dosing; conditions: 3 h; dosed: Fluorotelomer alcohol 8+2; 24 mg/kg; oral; Male; Harlan Sprague Dawley
Rat [11] = assay: concentration in kidney after dosing; conditions: 1 h; dosed: Fluorotelomer alcohol 8+2; 80 mg/kg; oral; Female; Harlan Sprague Dawley
Rat [12] = assay: concentration in plasma after dosing; conditions: 192 h; dosed: Fluorotelomer alcohol 8+2; 24 mg/kg; oral; Male; Harlan Sprague Dawley
Rat [13] = assay: concentration in plasma after dosing; conditions: 5 min; dosed: Gemfibrozil; 100 mg/kg; oral; Male; Sprague-Dawley
Rat [14] = assay: concentration in plasma after dosing; conditions: 1 h; dosed: Gemfibrozil; 50 mg/kg; oral; Male; Sprague-Dawley
Rat [15] = assay: concentration in plasma after dosing; conditions: 10 min; dosed: Gemfibrozil; 100 mg/kg; oral; Male; Sprague-Dawley
Rat [16] = assay: concentration in plasma after dosing; conditions: 6 h; dosed: Gemfibrozil; 4.29 mg/kg; oral; Male; Sprague-Dawley
Rat [17] = assay: concentration in plasma after dosing; conditions: 6 h; dosed: Gemfibrozil; 50 mg/kg; oral; Male; Sprague-Dawley
Rat [18] = assay: concentration in brain after dosing; conditions: 0.5 h; dosed: Perfluorohexanoic Acid; 80 mg/kg; oral; Male; Harlan Sprague Dawley
Rat [19] = assay: concentration in plasma after dosing; conditions: dosed: Perfluorohexanoic Acid, 40 mg/kg, oral, Male, Harlan Sprague Dawley
Rat [20] = assay: concentration in kidney after dosing; conditions: 12 h; dosed: Perfluorohexanoic Acid; 80 mg/kg; oral; Male; Harlan Sprague Dawley
Rat [21] = assay: concentration in plasma after dosing; conditions: 5 min; dosed: Perfluorohexanoic Acid; 40 mg/kg; iv; Male; F344
Rat [22] = assay: concentration in plasma after dosing; conditions: dosed: Perfluorohexanoic Acid, 80 mg/kg, oral, Male, Harlan Sprague Dawley
Rat [23] = assay: concentration in plasma after dosing; conditions: 0.25 h; dosed: Perfluorohexanoic Acid; 40 mg/kg; iv; Male; F344
Rat [24] = assay: concentration in plasma after dosing; conditions: dosed: Perfluorohexanoic Acid, 40 mg/kg, oral, Male, Harlan Sprague Dawley; remark: listed apart in the source
Rat [25] = assay: concentration in liver after dosing; conditions: 6 h; dosed: Perfluorooctane Sulfonate; 20 mg/kg; oral; Male; Harlan Sprague Dawley
Rat [26] = assay: concentration in liver after dosing; conditions: 1848 h; dosed: Perfluorooctane Sulfonate; 20 mg/kg; oral; Male; Harlan Sprague Dawley
Rat [27] = assay: concentration in kidney after dosing; conditions: 3360 h; dosed: Perfluorooctane Sulfonate; 20 mg/kg; oral; Male; Harlan Sprague Dawley
Rat [28] = assay: concentration in plasma after dosing; conditions: 24 h; dosed: Perfluorooctane Sulfonate; 2 mg/kg; oral; Female; Harlan Sprague Dawley
Rat [29] = assay: concentration in plasma after dosing; conditions: dosed: Perfluorooctane Sulfonate, 2 mg/kg, iv, Male, F344
Rat [30] = assay: concentration in kidney after dosing; conditions: 1848 h; dosed: Perfluorooctane Sulfonate; 2 mg/kg; oral; Female; Harlan Sprague Dawley
Rat [31] = assay: concentration in kidney after dosing; conditions: 864 h; dosed: Perfluorooctane Sulfonate; 2 mg/kg; oral; Female; Harlan Sprague Dawley
Rat [32] = assay: concentration in kidney after dosing; conditions: 3360 h; dosed: Perfluorooctane Sulfonate; 2 mg/kg; oral; Female; Harlan Sprague Dawley
Rat [33] = assay: concentration in plasma after dosing; conditions: dosed: Perfluorooctane Sulfonate, 2 mg/kg, iv, Female, F344
Rat [34] = assay: concentration in kidney after dosing; conditions: 6 h; dosed: Perfluorooctane Sulfonate; 20 mg/kg; oral; Female; F344
human = assay: concentration in expired air after dosing; conditions: dosed: trichloroethylene, 100 ppm, inhalation, duration: 4 hr, person
How it was run: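 A PubMed search, classifier screening and manual review identified published in vivo toxicokinetic studies, which together with two structured collections supplied concentration-versus-time and amount-versus-time points. Points were mostly digitised from plot screenshots with WebPlotDigitizer, otherwise copied from tables. Dose, route, subject details and medium were hand-curated from each paper, and sampling and analytical methods are those of the sources, often unreported.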

CC1CCCO1 (stereo not drawn) [2-Methyltetrahydrofuran]
Conditions	concentration in brain [ng/mL]	concentration in plasma [ng/mL]
Rat [1]	29000	–
Rat [2]	15200	–
Rat [3]	–	9860
Rat [4]	–	28500
Rat [5]	–	25100

O=C(O)CCC(F)(F)C(F)(F)C(F)(F)C(F)(F)C(F)(F)C(F)(F)C(F)(F)F [Fluorotelomer acid 7+3]
Conditions	concentration in brain [ng/g]	concentration in kidney [ng/g]	concentration in liver [ng/g]	concentration in plasma [ng/mL]
Rat [6]	432	–	–	–
Rat [7]	129	–	–	–
Rat [8]	–	–	934	–
Rat [9]	–	357	–	–
Rat [10]	–	1450	–	–
Rat [11]	–	762	–	–
Rat [12]	–	–	–	62.9

Cc1ccc(C)c(OCCCC(C)(C)C(=O)O)c1 [Gemfibrozil]
Conditions	concentration in plasma [ng/mL]
Rat [13]	1690
Rat [14]	3370
Rat [15]	130000
Rat [16]	640
Rat [17]	7260

O=C(O)C(F)(F)C(F)(F)C(F)(F)C(F)(F)C(F)(F)F [Perfluorohexanoic Acid]
Conditions	concentration in brain [ng/g]	concentration in kidney [ng/g]	concentration in plasma [ng/mL]
Rat [18]	2590	–	–
Rat [20]	–	1180	–
Rat [21]	–	–	540
Rat [23]	–	–	7150

concentration in plasma [ng/mL]
Conditions	0.25 h	0.5 h	9 h	24 h
Rat [19]	–	59900	9200	–
Rat [22]	91200	–	–	239
Rat [24]	–	65500	4960	–

O=S(=O)([O-])C(F)(F)C(F)(F)C(F)(F)C(F)(F)C(F)(F)C(F)(F)C(F)(F)C(F)(F)F [Perfluorooctane Sulfonate]
Conditions	concentration in kidney [ng/g]	concentration in liver [ng/g]	concentration in plasma [ng/mL]
Rat [25]	–	164000	–
Rat [26]	–	59600	–
Rat [27]	13900	–	–
Rat [28]	–	–	5040
Rat [30]	2450	–	–
Rat [31]	3420	–	–
Rat [32]	651	–	–
Rat [34]	152000	–	–

concentration in plasma [ng/mL]
Conditions	6 h	12 h	528 h	1200 h	3216 h
Rat [29]	–	5170	–	1700	–
Rat [33]	4910	–	2900	–	277

ClC=C(Cl)Cl [trichloroethylene]
human
Conditions	concentration in expired air [ppm]
0.2144 h	4.28
0.5331 h	2.8
1.023 h	1.97
2.042 h	1.38
4.039 h	0.761
5.983 h	0.736
7.98 h	0.579
10.1 h	0.488
